Hits are enriched below; roughly 2.5% of the tested compounds scored in any of these assays.
MsrA inhibitor = inhibitors of bovine MsrA; purified bovine MsrA, absorbance read-out; inhibition, % at 15.5 µM; 360,000 compounds, 0.75% hits; AID 651718; in the data active means inhibition above about 4.5%;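 further: 0% = vehicle wells with enzyme and 100% = reference inhibitor wells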
bovine MsrA act = bovine methionine sulfoxide reductase A activation. purified bovine MsrA, absorbance read-out. activation, % at 10.6 µM. 360,000 compounds, 0.3% hits. AID 602163; in the data active means activation above about 7.5%;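 further: 0% = vehicle and 100% = reference activator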
NR2E3 ag-1 = agonists of human NR2E3 nuclear receptor; CHO-S Gal4-NCOR/VP16-NR2E3 two-hybrid, luciferase; inhibition of corepressor binding, % at 3.98 µM; 360,000 compounds, 0.35% hits; AID 602229;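 active means inhibition above the mean of all tested compounds plus 3 SD, cut at about 70% in these data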;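 further: 0% = DMSO with NR2E3 transfected cells and 100% = cells lacking NR2E3 construct; higher means lower luciferase signal from less NR2E3 corepressor binding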
Target sequence (Q9Y5X4 whole entry, looked up, the tested form may be a part): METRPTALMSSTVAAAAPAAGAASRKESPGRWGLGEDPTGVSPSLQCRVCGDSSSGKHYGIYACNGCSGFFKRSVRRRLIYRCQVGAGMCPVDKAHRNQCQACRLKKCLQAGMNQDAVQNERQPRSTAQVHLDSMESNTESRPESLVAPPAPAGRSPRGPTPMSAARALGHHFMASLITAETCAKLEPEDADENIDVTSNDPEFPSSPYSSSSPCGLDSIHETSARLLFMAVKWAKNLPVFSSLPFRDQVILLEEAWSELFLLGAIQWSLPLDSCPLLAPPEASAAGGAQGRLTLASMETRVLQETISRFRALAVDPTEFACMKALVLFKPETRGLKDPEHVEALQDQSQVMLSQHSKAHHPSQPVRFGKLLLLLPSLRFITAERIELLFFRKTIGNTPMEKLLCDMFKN
NR2E3 ag-2 = agonists of human nuclear receptor NR2E3. 320,000 compounds, 0.12% hits. GST-NR2E3/biotin-RetCOR TR-FRET, 1536-well. Q9Y5X4. inhibition of corepressor binding, % at 4.78 µM;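 active means percent inhibition above the cutoff of mean plus 3 SD of all tested compounds, set per screening campaign, cut at about 20% in these data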;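 further: 0% = DMSO wells and 100% = biotin wells as full block of FRET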
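System: GST-NR2E3 and biotin-RetCOR proteins; probe or stimulus: 7 nM biotin-RetCOR; doses: compound at 4.8 µM, single dose; schedule: Compound–protein incubation for 5 h at 4 °C; detection: time-resolved FRET; read-out: percent inhibition; controls: biotin wells as high control, 0.6% DMSO wells as low control; format: 1536-well plates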
NadD block = blocks S. aureus nicotinate mononucleotide adenylyltransferase; purified NadD enzyme, colorimetric absorbance read-out; inhibition, % at 20 µM; 360,000 compounds, 0.78% hits; in the data active means inhibition above about 26%
GalR3 antag = antagonists of human GalR3; inhibition, % at 3 µM; 360,000 compounds, 0.44% hits; O60755; HEK293 GalR3-CNG cAMP membrane potential fluorescence; galR3 body fused to GalR1 C-terminus;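 active means inhibition above the screen-wide average plus 3 SD, cut at about 13% in these data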;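 further: forskolin and galanin both at EC90 stimulate the cells; cAMP rise reported by CNG channel membrane potential dye signal; 0% = forskolin plus galanin with DMSO and 100% = forskolin alone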
The depositor's hits bear a star; . = no result shown.

SMILES	MsrA inhibitor	bovine MsrA act	NR2E3 ag-1	NR2E3 ag-2	NadD block	GalR3 antag
N#Cc1ccccc1NC(=O)CN1CCN(Cc2ccccc2)CC1	-1	0	6	1	-3	-5
Nc1nc(Sc2ccc([N+](=O)[O-])c3nonc23)c2[nH]cnc2n1	3	-6	12	.	14	-4
CCCCn1c(NC(=O)c2ccccc2Cl)c(C#N)c2nc3ccccc3nc21	1	-1	96*	19	19	-2
CS(=O)(=O)c1ccc2nc(NC(=O)c3cccs3)sc2c1	6.8*	-6	-95	2	3	3
N#Cc1c(N)[nH]c(=S)c(C#N)c1-c1ccccc1	1	-1	-4	13	13	51*
CCCCn1c2c(c(=N)c3c1CCC3)CCC2	-1	0	6	1	6	-5
COc1ccc(/C=N/NC(=O)Cc2ccc(Cl)cc2)cc1OC	0	-5	13	3	1	1
O=C1N=C(N2CCN(c3ccccc3)CC2)S/C1=C\c1cn[nH]c1-c1ccccc1	2	-3	0	-1	48*	1
CCCc1nc2sc3c(SCC(=O)NCc4ccco4)ncnc3c2c2c1CCC2	-1	-3	-13	10	34*	-4
C=CCn1cccc(C(=O)Nc2cc(OC)ccc2OC)c1=O	4.7*	-4	-3	-3	2	-3
O=C(Cc1csc(Nc2nc(=S)[nH]c3ccccc23)n1)NCc1ccccc1Cl	0	-5	-18	-1	-3	2
CCN1CCS/C1=C\C=C\C1=[N+](CC)CCS1	-1	-1	14	.	8	15*
COC(=O)[C@H](CCSC)NC(=O)c1cc2c(cn1)[nH]c1ccccc12	3	-2	-36	-3	5	-11
C=CCN(CC=C)C(=S)NC(=O)/C=C/c1ccc(C)cc1	-2	-1	-18	-1	3	-4
Cc1cc(C)cc(-n2ncc3c2CCCC3NC(=O)c2cc(C)n(C)n2)c1 (stereo unspecified)	-1	-2	-17	0	2	-1
CCOC(=O)N1CCC(Nc2c(Nc3cccc(CC)c3)c(=O)c2=O)CC1	4.6*	-3	-37	-1	-3	-4
COCC(C)NC(=O)c1cc(OC)cc(OC)c1 (stereo unspecified)	-1	0	2	2	-1	-3
CCOc1cc(/C=N/NC(N)=O)cc(Br)c1OCC(=O)Nc1cccc2ccccc12	2	-1	-35	4	15	44*
CC1=C(C#N)C(=O)NC(=O)/C1=C\c1ccc(-c2cc(C)c(C)cc2[N+](=O)[O-])o1	9.0*	-6	-34	.	14	0
Cc1c(Cl)cccc1NC(=O)CC(Cc1ccccc1)C(=O)O (stereo unspecified)	-1	-2	-12	0	-1	-10
COc1ccc(C2C(C#N)=C(N)N(c3sc4c(c3C#N)CCCC4)C3=C2C(=O)CC(C)(C)C3)cc1 (stereo unspecified)	.	-2	-20	2	15	.
COC(=O)c1sc(=S)n(-c2cc(F)ccc2F)c1N	4.6*	-3	-8	3	-4	-1
CCCCn1c(CN2CCN(c3cccc(Cl)c3)CC2)nc2c1c(=O)n(C)c(=O)n2C	0	0	-14	-1	4	-6
OCC1OC(n2cnc3c(NCc4ccco4)ncnc32)C(O)C1O (stereo unspecified)	0	-1	40	.	0	86*
Cc1cccc(NC(=O)c2sc(NC(=O)COc3ccccc3)c(C#N)c2C)c1C	0	-3	-18	2	6	3
SMILES	MsrA inhibitor	bovine MsrA act	NR2E3 ag-1	NR2E3 ag-2	NadD block	GalR3 antag
CS(=O)(=O)c1nc(-c2ccccc2)cc(C(F)(F)F)n1	1	-2	-7	7	-2	23*
CN1CCN(C/C(=C2/N=C(c3ccccc3)OC2=O)N(C)C)CC1	4.6*	-4	-29	4	-3	-1
NC(=S)N/N=C/c1ccccc1OC(=O)c1cc2ccccc2oc1=O	4.6*	0	53	-2	2	-8
C/C(=N\NC(=O)c1ccncc1)c1ccc(N(C)C)cc1	4.7*	-5	-21	3	-2	0
CCOC(=O)c1c(N2C(=O)Nc3cc(Cl)c(Cl)cc3N2O)sc2c1CCCCC2	.	-5	92*	0	20	.
Cc1cc(/C=C\c2ccc3cc(N(C)C)ccc3[n+]2C)c(C)n1-c1ccccc1	.	-3	100*	5	74*	.
O=C(O)CN1C(=O)/C(=C2\C(=O)N(Cc3ccccc3Cl)c3ccccc32)SC1=S	1	-2	1	2	26*	-6
COc1ccc(S(=O)(=O)Nc2ccc3c(c2)OCO3)cc1OC	0	0	-7	-1	2	-7
CN(C)CCCN=C(NO)c1ccc(Cl)cc1Cl	-1	-11	30	-3	-3	-3
COC(=O)c1ccccc1NC1=C/C(=N\S(=O)(=O)c2ccc(C(=O)O)cc2)c2ccccc2C1=O	.	-3	10	4	47*	.
CN(C)c1ccc(C(=O)OCC(=O)N2CCCCCC2)cc1	3	-5	-62	7	-3	-2
O=C1c2ccccc2C(=O)N1c1ncc(Cc2ccc(Cl)cc2)s1	1	-3	-11	4	4	12
O=C(O)CCCCCN1C(=O)/C(=C/c2cn(-c3ccccc3)nc2-c2cccs2)SC1=S	0	-2	-31	.	31*	-4
Cc1ccc(NC2=C(C(=O)c3ccccc3)N(C)S(=O)(=O)c3ccccc32)cc1	1	-1	-13	-3	10	-6
Cc1ccc(/C=N/NC(=O)c2ccccn2)o1	2	-6	-83	2	-1	0
CCC(=O)N1CCc2cc(S(=O)(=O)CCC(=O)NCCc3ccc(OC)c(OC)c3)ccc21	1	-6	8	-4	5	0
COc1ccc(CCNC(=O)CCCCC(=O)NCCc2ccc(OC)c(OC)c2)cc1OC	1	-1	-4	-1	-1	-4
Cc1[nH]n(-c2ccccc2)c(=O)c1N=Nc1c(O)cc(S(=O)(=O)N(C)C)c2ccccc12	1	-1	-3	-1	56*	2
COc1ccc([C@H]2C[C@@H](n3cc(-c4ccc(F)cc4)nn3)[C@H](O)CN2Cc2cccs2)cc1	-1	-1	-2	.	7	-5

Screens: PubChem BioAssay, several laboratories
